Test results as given in PubChem BioAssay.
Activity calls are given as the source filed them.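 The calls were made as follows, unless noted: active = compounds giving at least 50% inhibition in the cell-based MKP-3 phosphatase rescue imaging test; inactive = the rest.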

Assays:
[1] = inhibitors of TNFa-induced NFkB p65 translocation, primary screen, imaging, HUVEC, MLSMR starter and 10KST1 sets (AID 438;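 active = inhibition above 20% together with a positive visual image hit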;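 also: compound added about 3h40 before a 20 min TNFalpha stimulation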;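 as to inhibition: signal is the nuclear over cytoplasmic p65 intensity ratio per well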); settings: HUVEC TNFa-induced p65 nuclear translocation; cell count: measured here: nuclei count (cytotoxicity indicator), at 2.08 µM; inhibition: at 2 µM, stronger effect = higher value, 0% TNFa-plus-vehicle, 100% no-TNFa wells
[2] = inhibitors of E-selectin induction by TNFa, primary screen, imaging, HUVEC, immunofluorescence, MLSMR starter and 10KST1 sets (AID 487;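 active = visually confirmed hit in the image check and inhibition above 20%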;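 as to inhibition: signal is fraction of cell area covered by stained E-selectin grains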;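 as to nuclei count: 100% = median nuclei count of all wells on the same plate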); settings: HUVEC TNFalpha-induced E-selectin immunofluorescence imaging, at 2 µM; inhibition: stronger effect = higher value; nuclei count: measured here: cell number, toxicity
[3] = DUSP6 inhibitors restoring Erk phosphorylation by chemical complementation, primary imaging in DUSP6-transfected HeLa (AID 609); settings: HeLa MKP-3 transfected, phospho-Erk imaging KS statistic, at 10 µM, cells stimulated with TPA for 15 min;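 as to inhibition: phospho-Erk level distribution per well compared with pooled transfected vehicle control wells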
[4] = biological target: Dual specificity protein phosphatase 6 (Homo sapiens) (UniProt Q16828); test: as above; settings: HeLa MKP-3 transfected, phospho-Erk imaging KS statistic; at 10 µM; stronger effect = higher value; cells stimulated with TPA for 15 min
Dual specificity protein phosphatase 6 (Homo sapiens), sequence (Q16828 whole entry, looked up): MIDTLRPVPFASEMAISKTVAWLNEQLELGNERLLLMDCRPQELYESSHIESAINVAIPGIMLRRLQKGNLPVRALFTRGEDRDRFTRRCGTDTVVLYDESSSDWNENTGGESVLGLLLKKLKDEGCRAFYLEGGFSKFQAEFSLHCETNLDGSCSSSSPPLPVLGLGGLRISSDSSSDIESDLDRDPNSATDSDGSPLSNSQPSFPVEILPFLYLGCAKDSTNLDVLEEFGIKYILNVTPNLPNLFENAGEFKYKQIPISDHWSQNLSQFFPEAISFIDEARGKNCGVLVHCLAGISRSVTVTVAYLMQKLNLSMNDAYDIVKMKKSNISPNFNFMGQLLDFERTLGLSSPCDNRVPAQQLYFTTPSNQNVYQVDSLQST

[5] = biological target: Voltage-gated potassium channel subunit beta-2 (Rattus norvegicus) (UniProt P62483); test: KvBeta enzyme negative modulators, primary screen, biochemical, NADPH fluorescence (AID 622;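 active = fluorescence slope higher than the sample average by over 3 SD, cut at about -0.22 in these data, passing the limit was not always enough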;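 also: slope of raw intensity against log time taken from 70 to 1610 s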); settings: recombinant KvBeta, 4-cyanobenzaldehyde reduction, at 10 µM, stronger effect = higher value
Voltage-gated potassium channel subunit beta-2 (Rattus norvegicus), sequence (P62483 whole entry, looked up): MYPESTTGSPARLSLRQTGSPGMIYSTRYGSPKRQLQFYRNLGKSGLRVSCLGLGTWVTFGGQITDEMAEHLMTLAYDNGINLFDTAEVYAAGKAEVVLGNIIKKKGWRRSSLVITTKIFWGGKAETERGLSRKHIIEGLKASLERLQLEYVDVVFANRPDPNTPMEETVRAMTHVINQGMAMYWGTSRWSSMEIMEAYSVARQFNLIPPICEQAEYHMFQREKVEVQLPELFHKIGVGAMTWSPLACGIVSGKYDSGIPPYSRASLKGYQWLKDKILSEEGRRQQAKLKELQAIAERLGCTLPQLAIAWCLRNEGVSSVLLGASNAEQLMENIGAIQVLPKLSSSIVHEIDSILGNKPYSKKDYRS

[6] = biological target: Voltage-gated potassium channel subunit beta-2 (Rattus norvegicus) (UniProt P62483); test: KvBeta positive modulators, primary screen, biochemical, NADPH fluorescence (AID 623;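 active = NADPH fluorescence slope more negative than the mean of all samples by about 3 SD, 99.7% confidence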;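 also: fluorescence intensity change per second fitted from 20 to 320 s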); settings: Recombinant KvBeta, NADPH fluorescence decrease slope, 10 min; at 10 µM; stronger effect = lower value
[7] = biological target: Muscarinic acetylcholine receptor M4 (Homo sapiens) (UniProt P08173); test: compounds altering M4/GIRK thallium flux, either direction, primary screen, M4 allosteric agonist project, cell-based, HEK293 M4/GIRK, BTC-AM (AID 625;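 active = fluorescence slope after compound addition differing from the mean of all tested samples at 99.7% confidence, mostly higher but some lower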;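 also: thallium influx through GIRK channels coupled to M4 in HEK293 cells with BTC-AM dye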); settings: at 10 µM, actives lie on both sides
Muscarinic acetylcholine receptor M4 (Homo sapiens), sequence (P08173 whole entry, looked up): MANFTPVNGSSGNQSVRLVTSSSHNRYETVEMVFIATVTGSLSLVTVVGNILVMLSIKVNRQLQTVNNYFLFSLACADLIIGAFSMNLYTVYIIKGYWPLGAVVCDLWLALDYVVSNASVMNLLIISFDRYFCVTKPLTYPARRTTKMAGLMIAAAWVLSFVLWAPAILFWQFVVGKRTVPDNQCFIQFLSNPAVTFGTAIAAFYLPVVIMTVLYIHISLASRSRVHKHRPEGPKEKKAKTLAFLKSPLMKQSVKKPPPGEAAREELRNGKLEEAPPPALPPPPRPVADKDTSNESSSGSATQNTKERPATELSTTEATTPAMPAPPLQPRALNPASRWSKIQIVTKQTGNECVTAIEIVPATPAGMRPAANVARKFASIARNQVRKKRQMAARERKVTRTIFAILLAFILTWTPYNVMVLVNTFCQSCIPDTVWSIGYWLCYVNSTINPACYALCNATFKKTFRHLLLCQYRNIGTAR
Procedure, shortened: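 assay system = HEK293 cells with M4 receptor and GIRK channels | medium = pH 7.3 thallium assay buffer | doses = 10 µM final, single point | timing = cells overnight at 37 °C, BTC-AM loading 1 h, reads 2 min total | signal = BTC-AM fluorescence, 1 Hz kinetic reads | read-out = post-addition slope, 15–24 s, of baseline-normalized fluorescence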

[8] = inhibitors of larval lipid processing in zebrafish, primary screen, whole organism, PED6 fluorescence, gall bladder and intestine (AID 686;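 active = a full or partial loss of lipid-probe fluorescence in the fish gall bladder, intestine or both, judged by eye; inactive = no fluorescence loss, or compound toxic to the fish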;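 also: larvae 5 to 7 days old with five fish per well; signal comes from phospholipase A2 cleavage of quenched PED6 carried via bile; overnight exposure to compound and PED6 before scoring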); settings: Zebrafish larvae PED6 lipid processing, fluorescence scoring; screened at 20 µM (by protocol)
Procedure, shortened: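 Also added: quenched phospholipase substrate PED6, 100 nM final, ingested by larvae; System: zebrafish larvae, 5-7 d; Quantity: 5 larvae per well; Compound: 20 µM single dose; Schedule: overnight compound and PED6 incubation; Read-out: visual per-well fluorescence inhibition score; Measured by: By-eye fluorescence microscopy; Medium: E3.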

[9] = inhibitors of Chlamydomonas gravitaxis, primary screen, whole organism, Chlamydomonas reinhardtii, WT vs cilia-less mutant, absorbance, 96-well (AID 463189;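 active = inhibition at or above 50% relative to wild type and mutant plate controls; inactive = inhibition below 50%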;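 also: 0% = wild type cc124 cells in DMSO and 100% = ciliumless bld1 mutant cells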); settings: OD600 absorbance, 2 days, at 10 µM, stronger effect = higher value
[10] = measured here: cell density z-score
[11] = measured here: nuclear c-Myc green intensity z-score
[12] = measured here: nuclear pErk red intensity z-score, stronger effect = higher value

SMILES	cell count [1]	inhibition [1]	inhibition [2]	nuclei count [2]	z-score [3, 10]	z-score [3, 11]	z-score [3, 12]	inhibition [4]	fluorescence slope [5]	NADPH fluorescence slope [6]	fluorescence slope [7]	outcome [8]	inhibition [9]
NC(=O)/C(=N\O)c1ccccc1	575	5.9% (inactive)	-43.3% (inactive)	113%	-0.256	-0.324	0.104	-4.7% (inactive)	-0.461 (inactive)	-5.1e-05 (inactive)	0.00531 (inactive)	inactive	-12.8% (inactive)
C=C(C)CSc1nc(N)c2c3c(sc2n1)CCC3	394	-3.4% (inactive)	2.9% (inactive)	149%	-1.07	1.64	-0.412	5.42% (inactive)	-0.451 (inactive)	-0.000115 (inactive)	0.00788 (inactive)	inactive	-7.33% (inactive)
CCCCCOc1ccccc1C(=O)NCC(=O)O	376	-5% (inactive)	-55.5% (inactive)	169%	0.663	-0.72	-0.603	-0.584% (inactive)	-0.438 (inactive)	-9.1e-05 (inactive)	0.00543 (inactive)	inactive	-2.86% (inactive)
COC(=O)C1CCN(c2nc3ccccc3nc2C(C#N)C(=O)NCCc2ccccc2)CC1 (stereo unspecified)	600	-8.8% (inactive)	-60.5% (inactive)	199%	0.0104	-0.0979	-0.225	1.42% (inactive)	-0.356 (inactive)	-5.2e-05 (inactive)	0.00365 (inactive)	inactive	-8.92% (inactive)
COC(=O)C(NC(=O)c1ccc(F)cc1)(Nc1nc(C)cs1)C(F)(F)F (stereo unspecified)	695	-6.3% (inactive)	-18.4% (inactive)	151%	-0.266	-0.66	0.98	-3.95% (inactive)	-0.444 (inactive)	-4.6e-05 (inactive)	0.00339 (inactive)	inactive	7.8% (inactive)
O=C(CN1C(=O)c2ccccc2C1=O)OCN1C(=O)c2ccccc2C1=O	494	-4.5% (inactive)	-52.7% (inactive)	125%	0.289	0.0514	-0.238	3.97% (inactive)	-0.348 (inactive)	-2.7e-06 (inactive)	0.00658 (inactive)	inactive	-6.56% (inactive)
CN(C)CCCNCCCCNC(=O)/C=N/O	458	3.8% (inactive)	-56.6% (inactive)	143%	-0.174	-0.575	1.08	17.7% (inactive)	-0.441 (inactive)	-3.9e-05 (inactive)	0.00523 (inactive)	inactive	6.6% (inactive)
Cc1ccc(-c2nn(C)c(=O)c3ccccc23)cc1CNC(=O)CSc1nc2ccccc2o1	547	3.6% (inactive)	21.6% (inactive)	106%	-1.01	1.51	0.619	1.98% (inactive)	-0.419 (inactive)	-5.4e-05 (inactive)	0.00502 (inactive)	inactive	22.8% (inactive)
c1ccc2c(c1)CCN(c1ncnc3c1[nH]c1ccccc13)C2	585	-19.2% (inactive)	-59.1% (inactive)	172%	0.335	-1.2	1.56	-4.59% (inactive)	-0.388 (inactive)	-1.5e-05 (inactive)	0.00488 (inactive)	inactive	42.6% (inactive)
Cc1cc(=O)oc(C)c1C(=O)NCCC1=CCCCC1	603	-7.1% (inactive)	-25.9% (inactive)	114%	-1.14	1.4	1.29	1.63% (inactive)	-0.415 (inactive)	-3.7e-05 (inactive)	0.00474 (inactive)	inactive	-3.01% (inactive)
Cc1ccc2cc(CNC(C)C)c(=O)[nH]c2c1	529	-8.4% (inactive)	12.9% (inactive)	99.8%	2.86	-1.18	-1.89	37.7% (inactive)	-0.49 (inactive)	-2.7e-05 (inactive)	0.00672 (inactive)	inactive	-6.41% (inactive)
CCOC(=O)c1[nH]c2ccc(C)cc2c1N	678	-29.2% (inactive)	-53.9% (inactive)	207%	-1.62	0.0814	1.41	-5.95% (inactive)	-0.46 (inactive)	-4.7e-05 (inactive)	0.00561 (inactive)	inactive	-1.56% (inactive)
C=CCN(C)CCCNC(=O)/C=N/O	585	-6.9% (inactive)	22.6% (inactive)	87%	1.68	-0.8	-0.822	31.4% (inactive)	-0.504 (inactive)	-8.8e-05 (inactive)	0.00593 (inactive)	inactive	-9.97% (inactive)
CCOC(=O)CSc1nc(-c2ccc3c(c2)OCO3)ccc1C#N	676	4.9% (inactive)	5.4% (inactive)	120%	-0.127	-1.03	0.898	-2.91% (inactive)	-0.199 (inactive)	-8.6e-07 (inactive)	0.00583 (inactive)	inactive	-3.42% (inactive)
O=C(O)c1ccc(C2CCCCC2)cn1	532	0.5% (inactive)	-129% (inactive)	197%	-1.16	0.871	-1.14	3.97% (inactive)	-0.444 (inactive)	-4.4e-05 (inactive)	0.00555 (inactive)	inactive	-1.91% (inactive)
CN1CCc2c(C#N)c(N3CCCCC3)nc(NCc3ccccc3)c2C1	577	-13.5% (inactive)	-93.5% (inactive)	143%	0.729	-1.12	0.497	-2.09% (inactive)	-0.422 (inactive)	-6.7e-05 (inactive)	0.00359 (inactive)	inactive	7.09% (inactive)
COCCCNC(=O)c1c(N)n(/N=C/c2cccnc2)c2nc3ccccc3nc12	719	4.4% (inactive)	0.4% (inactive)	113%	-0.256	0.735	2.99	4.25% (inactive)	-0.253 (inactive)	-3.5e-06 (inactive)	0.00597 (inactive)	inactive	-6.04% (inactive)
COCc1[nH]nc2c1C(c1ccc(OC)cc1)C(C#N)=C(N)O2 (stereo unspecified)	664	-8.1% (inactive)	0.4% (inactive)	142%	-1.64	0.0391	-2.4	-4.27% (inactive)	-0.477 (inactive)	-6e-05 (inactive)	0.006 (inactive)	inactive	0.628% (inactive)
N#Cc1nc(COc2ccc(Cl)cc2)oc1N1CCN(Cc2ccccc2)CC1	489	-3% (inactive)	-24.2% (inactive)	139%	-0.636	0.047	1.31	-2.29% (inactive)	-0.411 (inactive)	-5.4e-05 (inactive)	0.00907 (inactive)	inactive	3.53% (inactive)
CC1(C)CCN(Cc2ccccc2)C1CC#N (stereo unspecified)	572	-1.7% (inactive)	-7.9% (inactive)	134%	-0.215	-0.992	0.527	3.97% (inactive)	-0.353 (inactive)	8.5e-06 (inactive)	0.00545 (inactive)	inactive	34.2% (inactive)
Oc1oc(-c2ccco2)nc1C=Nc1cccc(Cl)c1	562	5.6% (inactive)	-19% (inactive)	131%	-0.184	-1.01	0.105	-12.6% (inactive)	-0.449 (inactive)	-0.000133 (inactive)	0.00392 (inactive)	inactive	-1.6% (inactive)
COC(=O)c1sc2nc(N3CCCCC3)c3c(c2c1N)CC(C)(C)N(C)C3	365	-3.8% (inactive)	-114% (inactive)	173%	-0.314	1.33	0.691	3.42% (inactive)	-0.155 (active)	8.1e-06 (inactive)	0.00431 (inactive)	inactive	7.69% (inactive)
CCN(CC)CCN1C(=O)C(=O)/C(=C(/O)c2c(C)[nH]c(C(=O)OC)c2C)C1c1ccccc1 (stereo unspecified)	727	-3.9% (inactive)	-88% (inactive)	165%	0.278	0.96	0.24	-11.9% (inactive)	-0.485 (inactive)	-4.8e-05 (inactive)	0.0049 (inactive)	inactive	13.3% (inactive)
Cc1cc(NC(CC(C)C)C(=O)O)nc(Cc2ccccc2)n1 (stereo unspecified)	372	-2.8% (inactive)	-117% (inactive)	188%	-0.0865	-1.02	0.665	5.42% (inactive)	-0.47 (inactive)	-0.000155 (inactive)	0.00469 (inactive)	inactive	0.592% (inactive)
COc1ccccc1-c1nnc2n1N=C(c1ccc(O)c(O)c1)CS2	485	50.9% (active)	-490% (inactive)	70.4%	1.36	-1.29	-0.603	-6.48% (inactive)	-0.429 (inactive)	-1.7e-05 (inactive)	0.00474 (inactive)	inactive	-2.32% (inactive)
CC1(C)Cc2c(C#N)c(SCc3nc4ccccc4[nH]3)nc(N3CCOCC3)c2CO1	464	-6.9% (inactive)	-111% (inactive)	99.1%	-1.63	0.58	-0.0845	3.97% (inactive)	-0.39 (inactive)	1.4e-05 (inactive)	0.00539 (inactive)	inactive	-18.5% (inactive)
C#CC1CN(Cc2ccccc2)CC(C#C)N1C (stereo unspecified)	690	-3% (inactive)	9% (inactive)	156%	-0.126	-0.517	1.32	-7.67% (inactive)	-0.44 (inactive)	-3.5e-05 (inactive)	0.00453 (inactive)	inactive	-0.669% (inactive)
